Measurements taken from ChEMBL document CHEMBL3813618, “Polyhalogenated Indoles from the Red Alga Rhodophyllis membranacea: The First Isolation of Bromo-Chloro-Iodo Secondary Metabolites” (J Nat Prod, 2016).

Columns and labels:
Saccharomyces cerevisiae = assay: Antifungal activity against Saccharomyces cerevisiae BY4741 assessed as growth inhibition; type: functional
Method in brief: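 Wild-type strain BY4741 grown in liquid synthetic complete medium with compound; cell density read at A600. Concentration giving 50% growth inhibition determined relative to untreated controls.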

[1] = Cytotoxicity against human HL60 cells assessed as cell growth inhibition after 48 hrs by MTT assay; type: functional, cell-based; conditions: HL-60, 48 h
Method in brief: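 Cell proliferation MTT assay, 48 h exposure of HL-60 promyelocytic leukemia cells to compound at various concentrations; dose-response generated relative to untreated HL-60 control cells. n = 1 or 2 independent experiments, duplicate wells per experiment.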

SMILES	IC50 (Saccharomyces cerevisiae)	IC50 [1]
O=C1Nc2cccc(Cl)c2C1=O	> 61 µM	–
Clc1[nH]c2c(Br)c(I)ccc2c1Cl	39 µM	49 µM
Clc1[nH]c2c(Br)ccc(Br)c2c1Cl	23 µM	28 µM
Brc1ccc2c(Br)c(Br)[nH]c2c1Br	69 µM	38 µM
Clc1[nH]c2c(Br)c(Br)ccc2c1Cl	63 µM	61 µM
Clc1c(Br)[nH]c2c(Br)c(Br)ccc12	> 83 µM	78 µM
CC(=O)CC1(O)C(=O)Nc2cccc(Cl)c21 (stereo not drawn)	> 49 µM	61 µM
